The source of these data is ChEMBL document CHEMBL1147636, “Fluorescence-labeled sphingosines as substrates of sphingosine kinases 1 and 2” (Bioorg Med Chem Lett, 2004).

Assay [1] concerns the target T1, Sphingosine kinase 2 (Homo sapiens) (UniProt Q9NRA0).
T1 sequence (whole entry): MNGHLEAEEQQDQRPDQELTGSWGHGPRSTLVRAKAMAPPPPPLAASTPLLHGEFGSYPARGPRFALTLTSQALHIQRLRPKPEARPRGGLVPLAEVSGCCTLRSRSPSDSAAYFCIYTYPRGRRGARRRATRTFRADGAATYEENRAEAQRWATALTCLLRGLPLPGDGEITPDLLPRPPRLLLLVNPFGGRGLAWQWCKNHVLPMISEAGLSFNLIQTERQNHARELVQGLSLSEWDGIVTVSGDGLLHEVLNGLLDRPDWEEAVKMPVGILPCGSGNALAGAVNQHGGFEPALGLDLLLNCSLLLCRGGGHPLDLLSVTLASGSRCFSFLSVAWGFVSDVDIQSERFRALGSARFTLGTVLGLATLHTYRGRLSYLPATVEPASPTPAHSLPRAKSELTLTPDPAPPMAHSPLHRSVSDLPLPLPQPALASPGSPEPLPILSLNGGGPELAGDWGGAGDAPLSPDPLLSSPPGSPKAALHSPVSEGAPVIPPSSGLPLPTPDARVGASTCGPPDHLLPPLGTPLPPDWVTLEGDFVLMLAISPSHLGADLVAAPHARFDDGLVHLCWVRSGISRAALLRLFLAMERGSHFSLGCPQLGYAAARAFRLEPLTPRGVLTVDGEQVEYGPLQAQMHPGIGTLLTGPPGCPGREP
The assay can be described thus: Rate of phosphorylation of labeled sphingosine derivative by human SPHK-2 expressed in HEK293 cells relative to rate of D-sphingosine. In kind it is functional, cell-based. Summed up: (§1)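 Enzyme source was the cytoplasmic fraction of HEK-293 cells overexpressing human SPHK-1 or -2. Incubation was at 30 °C for time points up to 2 h. Lipids were extracted, separated by TLC and quantified by phosphorimaging, and rates were expressed relative to sphingosine.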

Assay [2] concerns the target Sphingosine kinase 1 (Homo sapiens) (UniProt Q9NYA1). As to the kind of experiment: Rate of phosphorylation of labeled sphingosine derivative by human SPHK-1 expressed in HEK293 cells relative to rate of D-sphingosine. Format: functional, cell-based. The essentials: as §1

Molecules are shown by their SMILES.

Chain of Sphingosine kinase 1 (Homo sapiens) (Q9NYA1 whole entry): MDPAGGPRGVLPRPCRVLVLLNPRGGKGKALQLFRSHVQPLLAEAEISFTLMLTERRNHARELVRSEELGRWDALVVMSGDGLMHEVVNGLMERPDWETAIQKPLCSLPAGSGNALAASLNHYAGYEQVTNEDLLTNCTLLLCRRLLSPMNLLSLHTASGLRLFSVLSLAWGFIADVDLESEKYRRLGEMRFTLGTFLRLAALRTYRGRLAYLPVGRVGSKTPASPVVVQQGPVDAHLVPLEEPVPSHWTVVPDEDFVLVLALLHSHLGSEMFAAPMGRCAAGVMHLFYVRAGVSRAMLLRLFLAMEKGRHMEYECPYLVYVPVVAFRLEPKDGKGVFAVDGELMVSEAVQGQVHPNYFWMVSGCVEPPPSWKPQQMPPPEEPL

In the case of `NC(CO)[C@H](O)/C=C/CCCCCCCCCCNS(=O)(=O)c1ccc2ccc3cccc4ccc1c2c34` (some centres undefined), the figures for the Rate in assay [1] and in assay [2] were 0.83 and 0.051, respectively.

As for `N[C@@H](CO)[C@H](O)/C=C/CCCCCCCCCCOC(=O)c1ccc2ccc3cccc4ccc1c2c34`, the figures for the Rate in assay [1] and in assay [2] were 1.25 and 0.83, respectively.

As for `CN(C)c1ccc(S(=O)(=O)NCCCCCCCCCC/C=C/C(O)C(N)CO)c2ccccc12` (single isomer, unassigned), the results for the Rate in assay [1] and in assay [2] were 0.026 and 0.063, respectively.

As to `N[C@@H](CO)[C@H](O)/C=C/CCCOC(=O)CCCCCc1ccc2ccc3cccc4ccc1c2c34`, the Rate in assay [1] worked out at 0.83; in assay [2] it was 0.078.

As to `N[C@@H](CO)[C@H](O)/C=C/CCCOC(=O)CCCc1ccc2ccc3cccc4ccc1c2c34`, the Rate was found to be 0.14 in assay [1] and 0.048 in assay [2].

For the compound `N[C@@H](CO)[C@H](O)/C=C/CCCOC(=O)CCCCCCCCCc1ccc2ccc3cccc4ccc1c2c34`, the Rate in assay [1] was 0.065; in assay [2], 0.024.

With `NC(CO)[C@H](O)/C=C/CCCCCCCCCCNc1ccc([N+](=O)[O-])c2nonc12` (single isomer, unassigned), the Rate is 0.48 in assay [1] and 0.5 in assay [2].
